Experiments:
[1] = biological target: T1, CDK4/Cyclin D3 (Homo sapiens) (UniProt P11802+P30281); assay: Inhibition of recombinant full-length human CDK4/cyclinD3 at 500 nM using Rb fragment as substrate measured after 40 mins in presence of [gamma33P]ATP by scintillation counting method relative to control; assay type: protein-complex assay
How it was run: (§1)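 Percent inhibition of kinase activity at a single compound concentration, measured by the outsourced Eurofins KinaseProfiler panel. Values are the mean of two independent experiments.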

A549 [2] = assay: Antiproliferative activity against human A549 cells assessed as inhibition of cell viability at 10 uM after 72 hrs by CCK-8 assay relative to control; assay type: functional; conditions: A549, 72 h
How it was run: (§2)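 Single-concentration viability screen using CCK-8. Cells were seeded at 3000/well and treated for 72 h. A450 read after 1-4 h with reagent. Percent inhibition calculated against untreated control and blank wells as (Ac−As)/(Ac−Ab)×100%.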

NCI-H1299 [3] = assay: Antiproliferative activity against human H1299 cells assessed as inhibition of cell viability at 10 uM after 72 hrs by CCK-8 assay relative to control; assay type: functional; conditions: NCI-H1299, 72 h; how it was run: as §2
[4] = biological target: T1, CDK4/Cyclin D3 (Homo sapiens); assay: Inhibition of recombinant full-length human CDK4/cyclinD3 at 1 uM using Rb fragment as substrate measured after 40 mins in presence of [gamma33P]ATP by scintillation counting method relative to control; assay type: protein-complex assay; how it was run: as §1
[5] = biological target: T2, CDK6/cyclin D3 (Homo sapiens) (UniProt P30281+Q00534); assay: Inhibition of recombinant full-length human CDK6/cyclinD3 at 1 uM using histone H1 as substrate measured after 40 mins in presence of [gamma33P]ATP by scintillation counting method relative to control; assay type: protein-complex assay; how it was run: as §1
[6] = biological target: T3, CDK9/cyclin T1 (Homo sapiens) (UniProt O60563+P50750); assay: Inhibition of recombinant full-length human CDK9/cyclinT1 at 1 uM using KTFCGTPEYLAPEVRREPRILSEEEQEMFRDFDYIADWC peptide as substrate measured after 40 mins in presence of [gamma33P]ATP by scintillation counting method relative to control; assay type: protein-complex assay; how it was run: as §1
NCI-H1299 [7] = assay: Antiproliferative activity against human H1299 cells assessed as inhibition of cell viability at 1 uM after 72 hrs by CCK-8 assay relative to control; assay type: functional; conditions: NCI-H1299, 72 h; how it was run: as §2
A549 [8] = assay: Antiproliferative activity against human A549 cells assessed as inhibition of cell viability at 1 uM after 72 hrs by CCK-8 assay relative to control; assay type: functional; conditions: A549, 72 h; how it was run: as §2
CDK9/cyclin T1 = CDK9/cyclin T1 (Homo sapiens, UniProt P50750); assay: Inhibition of recombinant full-length human CDK9/cyclinT1 using KTFCGTPEYLAPEVRREPRILSEEEQEMFRDFDYIADWC peptide as substrate measured after 40 mins in presence of [gamma33P]ATP by scintillation counting method; assay type: protein-complex assay
CDK9/cyclin T1, sequence (O60563 whole entry): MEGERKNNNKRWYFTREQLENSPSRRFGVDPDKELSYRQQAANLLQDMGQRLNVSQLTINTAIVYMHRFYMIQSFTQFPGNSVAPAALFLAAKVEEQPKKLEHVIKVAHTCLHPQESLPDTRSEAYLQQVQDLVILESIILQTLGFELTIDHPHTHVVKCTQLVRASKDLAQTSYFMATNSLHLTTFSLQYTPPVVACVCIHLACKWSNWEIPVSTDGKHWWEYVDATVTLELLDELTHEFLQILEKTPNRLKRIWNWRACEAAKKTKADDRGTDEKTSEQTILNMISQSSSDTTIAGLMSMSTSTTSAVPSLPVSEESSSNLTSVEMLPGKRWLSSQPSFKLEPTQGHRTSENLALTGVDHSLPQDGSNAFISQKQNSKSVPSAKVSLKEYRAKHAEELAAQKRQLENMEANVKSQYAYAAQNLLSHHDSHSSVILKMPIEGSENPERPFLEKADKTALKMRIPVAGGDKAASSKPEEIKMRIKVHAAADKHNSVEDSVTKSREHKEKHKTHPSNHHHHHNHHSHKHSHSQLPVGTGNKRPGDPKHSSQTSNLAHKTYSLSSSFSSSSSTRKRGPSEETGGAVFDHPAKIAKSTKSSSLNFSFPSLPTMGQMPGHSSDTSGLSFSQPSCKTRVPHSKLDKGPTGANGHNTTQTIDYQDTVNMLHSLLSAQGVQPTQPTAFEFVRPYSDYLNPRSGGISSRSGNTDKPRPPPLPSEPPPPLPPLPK
CDK9/cyclin T1, sequence (P50750 whole entry): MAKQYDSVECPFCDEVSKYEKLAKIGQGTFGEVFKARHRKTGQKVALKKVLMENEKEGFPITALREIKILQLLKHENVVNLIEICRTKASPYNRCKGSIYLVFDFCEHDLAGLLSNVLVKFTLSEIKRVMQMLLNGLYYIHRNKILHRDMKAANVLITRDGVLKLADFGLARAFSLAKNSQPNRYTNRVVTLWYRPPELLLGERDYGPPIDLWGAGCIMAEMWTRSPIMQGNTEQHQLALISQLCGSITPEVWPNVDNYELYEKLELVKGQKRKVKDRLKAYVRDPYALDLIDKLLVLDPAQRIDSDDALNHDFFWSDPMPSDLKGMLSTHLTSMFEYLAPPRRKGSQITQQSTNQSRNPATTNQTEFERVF
How it was run: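 IC50 against CDK9/cyclin T1, determined by the outsourced Eurofins KinaseProfiler service. Values are the mean of two independent experiments.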

[9] = biological target: T2, CDK6/cyclin D3 (Homo sapiens); assay: Inhibition of recombinant full-length human CDK6/cyclinD3 at 500 nM using histone H1 as substrate measured after 40 mins in presence of [gamma33P]ATP by scintillation counting method relative to control; assay type: protein-complex assay; how it was run: as §1
[10] = biological target: T3, CDK9/cyclin T1 (Homo sapiens); assay: Inhibition of recombinant full-length human CDK9/cyclinT1 at 500 nM using KTFCGTPEYLAPEVRREPRILSEEEQEMFRDFDYIADWC peptide as substrate measured after 40 mins in presence of [gamma33P]ATP by scintillation counting method relative to control; assay type: protein-complex assay; how it was run: as §1
[11] = biological target: T3, CDK9/cyclin T1 (Homo sapiens); assay: Potency index, ratio of ribociclib IC50 to compound IC50 for inhibition of recombinant full-length human CDK9/cyclinT1; assay type: protein-complex assay

Row | SMILES | inhibition [1] | inhibition at 10 µM (A549 [2]) | inhibition at 10 µM (NCI-H1299 [3]) | inhibition [4] | inhibition [5] | inhibition [6] | inhibition at 1 µM (NCI-H1299 [7]) | inhibition at 1 µM (A549 [8]) | IC50 (CDK9/cyclin T1) | inhibition [9] | inhibition [10] | Ratio IC50 [11]
1 | CN(C)C(=O)c1cc2cnc(Nc3cccc(NC(=O)CCCCCCCN=C=S)c3)nc2n1C1CCCC1 | 59% | 96.7% | 86.9% | 80% | 74% | 96% | 50.6% | 44.6% | 15 nM | 23% | 98% | 
2 | CN(C)C(=O)c1cc2cnc(Nc3ccc(S(=O)(=O)NCCCCCCN=C=S)cc3)nc2n1C1CCCC1 | 78% | 101% | 70.6% | 89% | 81% | 96% | 42.4% | 49.5% | 9 nM | 41% | 98% | > 20
3 | CN(C)C(=O)c1cc2cnc(Nc3ccc(C(=O)NCCCCCN=C=S)cc3F)nc2n1C1CCCC1 | 72% | 15.6% | 86.7% | 86% | 81% | 96% | 36.1% | -1.6% | 11 nM | 30% | 96% | 
4 | CN(C)C(=O)c1cc2cnc(Nc3ccc(C(=O)NCCCN=C=S)cc3O)nc2n1C1CCCC1 |  | 73% | 24.2% | 46% | 68% | 94% | 10.3% | 55.9% | 68 nM | 21% | 90% | 
5 | CN(C)C(=O)c1cc2cnc(Nc3ccc(NC(=O)CCCCCCN=C=S)cc3)nc2n1C1CCCC1 | 99% | 102% | 80.9% | 97% | 86% | 99% | 50.9% | 43.3% |  | 65% | 98% | 
6 | CN(C)C(=O)c1cc2cnc(Nc3ccc(C(=O)NCCCCCCN=C=S)cc3F)nc2n1C1CCCC1 | 68% | 22.9% | 77.6% | 89% | 78% | 94% | 29.1% | -11.8% | 34 nM | 34% | 95% | 
7 | CN(C)C(=O)c1cc2cnc(Nc3ccc(NC(=O)CCCCN=C=S)cc3)nc2n1C1CCCC1 | 100% | 102% | 82.5% | 97% | 93% | 97% | 58.6% | 38.2% |  | 71% | 99% | 
8 | CN(C)C(=O)c1cc2cnc(Nc3ccc(CNC(=O)CCCCCCCN=C=S)cc3)nc2n1C1CCCC1 | 89% | 98.9% | 91.7% | 93% | 81% | 95% | 53.8% | 17.8% |  | 63% | 90% | 
9 | CN(C)C(=O)c1cc2cnc(Nc3ccc(C(=O)NCCCN=C=S)cc3)nc2n1C1CCCC1 | 98% | 102% | 91.2% | 99% | 94% | 98% | 65.1% | 32.9% |  | 69% | 100% | 
10 | CN(C)C(=O)c1cc2cnc(Nc3ccc(C(=O)NCCCCCN=C=S)cc3O)nc2n1C1CCCC1 |  | 30.7% | 80.7% | 59% | 60% | 92% | 22.6% | 23.1% | 33 nM |  | 91% | 
11 | CN(C)C(=O)c1cc2cnc(Nc3ccc(C(=O)NCCCCCCCN=C=S)cc3F)nc2n1C1CCCC1 | 60% | 12.7% | 35.8% | 67% | 52% | 92% | -9.23% | 0.05% | 50 nM |  | 90% | 
12 | CN(C)C(=O)c1cc2cnc(Nc3ccc(C(=O)NCCCCN=C=S)cc3F)nc2n1C1CCCC1 | 76% | 24.4% | 78.9% | 89% | 86% | 96% | 28.7% | -7% | 6 nM | 38% | 97% | 
13 | CN(C)C(=O)c1cc2cnc(Nc3ccc(NC(=O)CCCCCCCN=C=S)cc3F)nc2n1C1CCCC1 | 62% | 94.1% | 14% | 72% | 49% | 95% | 7.5% | 8.65% | 25 nM |  | 96% | 
14 | CN(C)C(=O)c1cc2cnc(Nc3ccc(C(=O)NCCCN=C=S)cc3F)nc2n1C1CCCC1 | 75% | 60.2% | 78.5% | 86% | 82% | 97% | 9.27% | 16.7% | 10 nM | 41% | 98% | 
15 | CN(C)C(=O)c1cc2cnc(Nc3ccc(C(=O)NCCCCN=C=S)cc3O)nc2n1C1CCCC1 |  | 41.7% | 51.8% | 55% | 61% | 91% | 10.7% | 30.3% | 42 nM |  | 89% | 

— ChEMBL document CHEMBL4376814, “Novel cyclin-dependent kinase 9 (CDK9) inhibitor with suppression of cancer stemness activity against non-small-cell lung cancer” (Eur J Med Chem, 2019)
